# From PubChem
# M1 agonist = M1 muscarinic receptor agonists, primary screen, CHO-M1 cells, Fluo-4 calcium, agonist mode; 64,000 compounds, 3% hits; B-score at 10 µM; AID 626, 2007; Fluo-4 calcium fluorescence; stronger effect = higher value;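 active means fluorescence rise, raw or as B-score row- and column-corrected plate score, outside the 99.7% band of its plate's samples, either direction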
# RORA act = activators of orphan receptor RORA, primary screen, cell-based, luminescence. 65,000 compounds, 1.5% hits. AID 560, 2006. CHO-K1 Gal4-RORA LBD luciferase reporter; percent increase over mock-subtracted basal signal. Nuclear receptor ROR-alpha (Homo sapiens), P35398. activation, % at 10 µM;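 active means activation above the mean of all tested compounds plus 3 SD, cut at about 49% in these data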;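 further: 0% = DMSO-treated RORA cells and 100% = added signal equal to DMSO minus mock-transfected cells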
# M1 antagonist = antagonists of rat M1 muscarinic receptor; B-score at 10 µM; AID 628, 2007; CHO-M1 cells, Fluo-4 calcium, ACh EC80 antagonist mode; stronger effect = lower value; 64,000 compounds, 3.4% hits; Muscarinic acetylcholine receptor M1 (Rattus norvegicus), P08482;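 active means calcium fluorescence response, raw or row-and-column corrected B-score, differing from the plate sample mean either way at a set confidence level, mostly lower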
# D1 allo mod = D1 CRE-luciferase signal change, two-sided – cell-based, HEK293 D1, dopamine EC30, D1 allosteric modulator project, primary screen; D(1A) dopamine receptor (Homo sapiens), P21728; dopamine EC30 potentiation; actives deviate in either direction; B-score at 10 µM; 58,000 compounds, 5.9% hits; AID 641, 2007;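 active means luminescence count or its row- and column-corrected plate score outside the 99.7% band of the plate's sample wells, on either side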
# Target sequence (P21728 whole entry, looked up): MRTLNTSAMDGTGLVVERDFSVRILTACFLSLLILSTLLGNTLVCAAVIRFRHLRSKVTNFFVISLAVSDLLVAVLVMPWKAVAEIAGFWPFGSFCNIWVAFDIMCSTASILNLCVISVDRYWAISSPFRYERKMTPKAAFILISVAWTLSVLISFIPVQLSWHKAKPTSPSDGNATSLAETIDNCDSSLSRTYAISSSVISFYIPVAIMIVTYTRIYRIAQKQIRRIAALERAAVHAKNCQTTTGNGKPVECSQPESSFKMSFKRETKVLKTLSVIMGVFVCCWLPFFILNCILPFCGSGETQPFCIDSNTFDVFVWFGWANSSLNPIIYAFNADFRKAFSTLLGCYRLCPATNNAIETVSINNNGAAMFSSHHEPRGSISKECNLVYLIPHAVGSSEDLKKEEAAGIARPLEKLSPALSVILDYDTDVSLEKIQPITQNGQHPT
# SF-1 act = activators of human SF-1, primary screen, cell-based, CHO-K1, Gal4-SF-1 LBD, luciferase luminescence; CHO-K1 Gal4-SF-1 LBD luciferase reporter; % increase over DMSO SF-1-specific signal; activation, % at 10 µM; AID 522, 2006; 65,000 compounds, 1.9% hits;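 active means activation above the mean activation of all tested compounds plus 3 SD, cut at about 50% in these data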
#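 System: CHO-K1 cells with Gal4–hSF-1 LBD chimera plus Gal4-driven luciferase; quantity: 4,000 CHO-K1 cells per well; compound: one dose, 10 µM compound, 1% DMSO; times: 20 h compound treatment, 37 °C; measured by: SteadyLite luciferase luminescence; read-out: percent activation versus DMSO; benchmarks: DMSO and mock-transfected background; replicates: one test per compound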
# HePTP inh = inhibitors of human HePTP phosphatase, primary screen, biochemical, absorbance, leukemia target. Tyrosine-protein phosphatase non-receptor type 7 (Homo sapiens), P35236. recombinant HePTP phosphatase activity, OD absorbance. inhibition, % at 20 µM. 110,000 compounds, 0.64% hits; in the data active means inhibition above about 50%;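 further: plate controls were vehicle for no effect and reference inhibitor for full effect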
# An asterisk follows results filed as active; / = not tested or not shown. The list is not random: actives were taken first. Their share in the collection is about 8.2%.
SMILES,M1 agonist,RORA act,M1 antagonist,D1 allo mod,SF-1 act,HePTP inh
COC(=O)c1ccc(N2C(=O)C3C4C=CC(C5CC45)C3C2=O)cc1 (stereo not given),/,/,/,/,/,2
CCSC1(SCC)N=C(N)C2(C#N)C(c3ccccc3)NC(C)=C(C)C12C#N (stereo not given),0.25,-3,0.7,0.63,-12,1
COC(=O)c1ccc2ncccc2c1,-0.085,19,-0.32,0.94,25,-6
Fc1ccc2nc3[nH]c4ccccc4c3nc2c1,0.12,39,0.022,1.1,90*,4
COc1ccc2c(c1)c(C(=O)OCCN(C)C)c(C)n2C,-0.024,-8,0.029,0.1,-5,-3
Cc1cc(C)nc(Sc2ccc3nnc(C(F)(F)C(F)(F)C(F)(F)F)n3n2)n1,-0.21,-9,0.12,-0.0067,-4,5
CCC(Sc1nc2n[nH]c(C)c2c(=N)n1-c1ccc(C)c(Cl)c1)C(=O)N1CCOCC1 (stereo not given),0.65,10,-0.17,0.73,6,/
C#CC(C)(C)NC(=O)CN(c1cc(Cl)ccc1OC)S(=O)(=O)c1ccc(C)c([N+](=O)[O-])c1,/,/,/,/,/,10
O=C(NC(NC(=O)c1ccccc1)c1cccc([N+](=O)[O-])c1)c1ccccc1,/,/,/,/,/,104*
Cc1cccnc1Nc1nc(-c2ccc(O)cc2O)cs1,1.2,-10,0.23,-0.012,51*,12
CCOC(=O)N=Nc1c(O)[nH]c2ccc(OC)cc12,/,/,/,/,/,9
N#Cc1c(C(F)(F)F)cc(-c2cccs2)nc1SCC(=O)Nc1ccc(S(N)(=O)=O)cc1,/,/,/,/,/,73*
O=C(NCc1ccco1)c1cnc2ccccn2c1=O,-0.018,2,-0.26,0.24,-1,9
Cc1ccc(C)c(C(=O)CSc2n[nH]c(C(C)C)n2)c1,-0.51,0,0.47,-6*,2,-1
OC(CC#CCN1CCC(c2ccccc2)C1)(c1ccccc1)c1ccccc1 (stereo not given),/,/,/,/,/,10
CCOC(=O)C(CCCCCOc1cc(C)ccc1C)C(=O)OCC,/,/,/,/,/,6
Nc1nonc1-c1noc(COc2ccccc2Cl)n1,0.068,88*,0.16,0.027,69*,9
CCOc1ccc(-c2nnn(CC(=O)NCc3ccc(F)cc3)n2)cc1OCC,-0.067,-7,-0.031,1.4,25,8
Clc1ccc(-c2nnc(SCc3ccon3)o2)c(Cl)c1,-0.08,-21,0.39,-4.7*,6,/
Cc1c(C(=O)OCC2CCCO2)[nH]c2c1C(=O)CC(c1ccco1)C2 (stereo not given),0.45,56*,-0.12,-1.1,4,21
CCc1nc(SCC(=O)c2cc(C)ccc2C)n[nH]1,0.72,6,0.016,-0.0053,4,-10
CN(C)S(=O)(=O)c1cccc(C(=O)N(Cc2ccc(F)cc2)Cc2ccco2)c1,0.11,-19,-1.6,-1.2,-6,5
c1ccc(Cn2c(CSc3nnnn3-c3ccccc3)nc3ccccc32)cc1,0.17,-1,-0.9,0.066,-2,9
CCOc1ccc(S(=O)(=O)Nc2ccccc2OC)cc1,/,/,/,/,/,1
COc1ccc(C2CC(C(F)(F)F)n3nc(C(=O)NCc4c(C)nn(C)c4C)c(Cl)c3N2)cc1 (stereo not given),0.027,19,0.7,-3.1*,13,0
SMILES,M1 agonist,RORA act,M1 antagonist,D1 allo mod,SF-1 act,HePTP inh
CCOC(=O)N1CCN(C(=O)c2ccc(Cn3c(=S)[nH]c4cc5c(cc4c3=O)OCO5)cc2)CC1,1.4,-4,-0.14,-4.1*,-1,-2
Cc1ccc(NC(=O)C2CCCN(c3ncccn3)C2)cc1F (stereo not given),0.035,46,-0.53,/,67*,3
O=C(Nc1ccc(Oc2ccccc2)cc1)C1CCCO1 (stereo not given),0.33,27,0.59,-0.2,58*,-6
O=C(Nc1cc2nn(-c3ccccc3)nc2cc1Cl)c1ccco1,0.97,25,0.45,0.66,73*,-10
CC(/C=C/c1ccc(Cl)o1)=C\C(=O)O,0.077,-11,0.64,/,-9,0
Cc1onc(-c2ccccc2)c1C(=O)NCC(C)C,/,/,/,/,/,103*
CCOC(=O)c1c(C)oc2c1c(C(c1cccnc1)N1CCN(C)CC1)c(O)c1ccccc12 (stereo not given),3.4*,-9,-0.0027,-0.73,-12,12
COc1ccc(C2SC(C)C(=O)N2c2ccc(C)cc2)cc1 (stereo not given),/,/,/,/,/,4
CCOc1ccc(N2C(=O)NC(=O)/C(=C\c3ccc(Br)o3)C2=O)cc1,/,/,/,/,/,93*
Cn1c(SCc2ccc(C#N)cc2Cl)nc2ccccc21,0.04,82*,0.028,-0.044,37,-3
COc1cc(C2=NOC(C(=O)Nc3ccc(C(C)=O)cc3)C2)cc(OC)c1OC (stereo not given),0.36,32,0.28,1.5,39,9
CC(C)Cn1c(CN2C(=O)c3ccccc3C2=O)nc2ccccc2c1=O,-0.35,-5,-0.21,1.6,-4,5
COc1ccccc1C(=O)Nc1ccc2oc(-c3ccc(F)cc3)nc2c1,-0.97,65*,-0.57,-0.35,42,5
O=C1NN(c2ccccc2)C(=O)/C1=C/c1ccc([N+](=O)[O-])o1,/,/,/,/,/,103*
COC(=O)Cn1cnc2c(C#N)c3n(c2c1=O)CCCCC3,-0.033,0,-0.014,-0.47,4,-4
COc1cc2nc(SCC(=O)NCc3ccco3)n(Cc3ccc(Cl)cc3)c(=O)c2cc1OC,0.91,2,-0.12,-3.8*,-6,6
COc1ccc(CNc2ccc(C(=O)O)cc2)cc1,0.63,13,-0.029,-1.7,78*,-6
COc1ccc(O)c(C(=O)c2cc(C#N)c(=O)n(-c3c(C)n(C)n(-c4ccccc4)c3=O)c2)c1,5.8*,6,-0.74,0.0092,6,3
Cc1c(C(=O)N2CCOCC2)[nH]c2c1C(=O)CC(c1ccccc1Cl)C2 (stereo not given),-0.76,45,0.41,0.093,67*,1
COc1ccc(-c2csc(-c3nc(-c4ccc(OC)c(OC)c4)cs3)n2)cc1OC,/,/,/,/,/,8
COc1ccc(-n2ncc3c(N4CCC(C)CC4)ncnc32)cc1,0.00039,-12,0.35,-5.8*,-1,11
O=c1[nH]c2ccc(Cl)cc2c(=O)n1Cc1ccco1,/,-1,/,/,3,2
Cc1nc(NCCCn2ccnc2)c2ccccc2n1,-0.022,0,0.24,/,11,5
O=C1NN(c2ccccc2)C(=O)/C1=C/c1ccc(Br)o1,/,/,/,/,/,102*
O=C(Nc1c(C(=O)N2CCN(Cc3ccccc3)CC2)cnn1-c1ccccc1)c1ccc(Br)cc1,/,/,/,/,/,-7
CCCCC1CCC(c2nc(-c3ccccn3)no2)CC1 (stereo not given),-1.3,5,-0.024,-1.9,52*,1
Cc1onc(-c2ccccc2Cl)c1C(=O)N1CCc2ccccc21,0.63,-22,-0.024,-2.8*,-16,12
